Source: ChEMBL document CHEMBL1772963, “Isolation and structure of homotemsirolimuses A, B, and C” (J Nat Prod, 2011)

Experiments:
[1] = biological target: Serine/threonine-protein kinase mTOR (Homo sapiens, UniProt P42345); assay: Inhibition of FKBP12-independent human recombinant mTOR expressed in HEK293 cells using His6-S6K1 as a substrate by DELFIA assay; format: cell-based
In short: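 Recombinant mTOR kinase activity measured with no FKBP12 present, with vehicle or a range of compound doses. IC50 derived by plotting percent inhibition relative to control.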

LNCaP = assay: Antiproliferative activity against human LNCAP cells after 3 days by MTS assay; format: functional, cell-based; conditions: 72 h
In short: (§1)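 Cells seeded in 96-well plates for 24 h, then treated with vehicle or a range of compound doses for 3 days. Viable cell density read by MTS assay. IC50 taken from plots of percent inhibition versus vehicle control.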

[2] = Antiproliferative activity against human MDA468 cells after 3 days by MTS assay; format: functional, cell-based; conditions: MDA-MB-468, 72 h; in short: as §1

SMILES | IC50 [1] [nM] | IC50 (LNCaP) [nM] | IC50 [2] [nM]
CC[C@@H]1CC[C@H]2C[C@H](OC)/C(C)=C/C=C/C=C/[C@@H](C)C[C@@H](C)C(=O)[C@H](OC)[C@H](O)/C(C)=C/[C@@H](C)C(=O)C[C@@H]([C@H](C)C[C@@H]3CC[C@@H](OC(=O)C(C)(CO)CO)[C@H](OC)C3)OC(=O)[C@@H]3CCCCN3C(=O)C(=O)[C@]1(O)O2 [HOMOTEMSIROLIMUS A] | 1800 | 2.5 | 1
CC[C@@H]1/C=C/C=C/C=C(\C)[C@@H](OC)C[C@@H]2CC[C@@H](C)[C@@](O)(O2)C(=O)C(=O)N2CCCC[C@H]2C(=O)O[C@H]([C@H](C)C[C@@H]2CC[C@@H](OC(=O)C(C)(CO)CO)[C@H](OC)C2)CC(=O)[C@H](C)/C=C(\C)[C@@H](O)[C@@H](OC)C(=O)[C@H](C)C1 [HOMOTEMSIROLIMUS B] | 2500 | 13 | 5
CO[C@H]1C[C@@H]2CC[C@@H](C)[C@@](O)(O2)C(=O)C(=O)N2CCCC[C@H]2C(=O)O[C@H]([C@H](C)C[C@@H]2CC[C@@H](OC(=O)C(C)(CO)CO)[C@H](OC)C2)CC(=O)[C@H](C)/C=C(\C)[C@@H](O)[C@@H](OC)C(=O)[C@H](C)C[C@H](C)/C=C/C=C/C=C/1C [TEMSIROLIMUS] | 1760 | 0.5 | 8
CC[C@@H]1/C=C(\C)[C@@H](O)[C@@H](OC)C(=O)[C@H](C)C[C@H](C)/C=C/C=C/C=C(\C)[C@@H](OC)C[C@@H]2CC[C@@H](C)[C@@](O)(O2)C(=O)C(=O)N2CCCC[C@H]2C(=O)O[C@H]([C@H](C)C[C@@H]2CC[C@@H](OC(=O)C(C)(CO)CO)[C@H](OC)C2)CC1=O [HOMOTEMSIROLIMUS C] | 2100 | 8 | 5
